Data as given in PubChem BioAssay AID1556 (The Scripps Research Institute Molecular Screening Center, 2009).
The whole screen tested about 290,000 compounds, of which about 1,300 (0.45%) were called active. The list comes from a sample in which actives are over-represented; it also holds similar structures and randomly drawn compounds. A number with no mark means an inactive call.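 The calls were made as follows: active = inhibition above the mean plus 3 SD of all compounds in the same screening run (cut at about 4.5% in these data); inactive = the rest.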

These compounds were tested on metallo-beta-lactamase IMP-1 (Pseudomonas aeruginosa) (assay: inhibition of IMP-1 nitrocefin hydrolysis – biochemical, epi-absorbance readout, Pseudomonas aeruginosa enzyme, primary screen (AID 1556)). Details: purified IMP-1, nitrocefin hydrolysis, epi-absorbance fluorescence; at 5.6 µM; active compounds read high.
How it was run: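 assay system = purified recombinant IMP-1 metallo-beta-lactamase enzyme | schedule = 15 min preincubation plus 25 min reaction at 25 °C | signal = Epi-absorbance fluorescence, 480 nm excitation, 530 nm emission | read-out basis = percent inhibition from optical density relative to buffer-blank wells | controls = IMP-1 with DMSO as 0%, enzyme-free DMSO as 100%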
COc1cccc(CNC(=O)C2CC(=O)N(C3CCCCCCC3)C2)c1 (centres undefined) gave an inhibition of -1.11%.
Work on O=C(Nc1cccc(F)c1)[C@@H]1CCCN1 yielded an inhibition of -1.96%.
With Cc1cc(C)c2cc(CN(Cc3nnnn3Cc3ccc(F)cc3)C3CCCC3)c(=O)[nH]c2c1 the inhibition was 6.27% (active).
In the case of Cc1ccccc1NC(=O)CSc1ccc2nnc(-c3ccccn3)n2n1, the inhibition is reported as -1.21%.
Compound CCOC(=O)CCCNC(=O)COC(=O)/C=C/c1ccc2c(c1)OCO2 has an inhibition of -0.37%.
With CCC1=C/C(=C\c2ccc3c(c2)OCO3)C(=O)S1 the inhibition was 6.67% (active).
For CS(=O)(=O)c1sc2nc(-c3ccccc3)cc(-c3ccccc3)c2c1N, the inhibition was 5.43% (active).
Compound O=C(Nc1ccc(-c2cscn2)cc1)C1CCCN(Cc2ccc(CO)o2)C1 (centres undefined) has an inhibition of -1.8%.
O=C(CSc1nnnn1-c1ccc(O)cc1)N1N=C(c2ccc3ccccc3c2)CC1c1ccccc1 (centres undefined) was tested, and the inhibition was -2.75%.
With Cc1sc2ncn(CC(=O)NCCCC(=O)N(C)Cc3ccccc3)c(=O)c2c1C the inhibition was -3.46%.
Cc1cc([N+](=O)[O-])ccc1NC(=O)c1ccc(NC(=O)C(C)C)cc1 showed an inhibition of -0.19%.
With Cc1occc1C(=O)NC1CCCN(Cc2ccc(CC(C)C)cc2)C1 (centres undefined) the inhibition was -3.33%.
With COc1ccc(C2=NS(=O)(=O)N(C)C(C(=O)N3CCCCC3)=C2)cc1 the inhibition was -5.03%.
For CS(=O)(=O)N1CCN(C(=O)CSc2ccccc2)CC1, the inhibition was -2.52%.
COc1ccc(NC(=O)CCC(=O)Nc2nnc(C3CCCCC3)s2)cc1 showed an inhibition of -2.6%.
In the case of Cc1ccc2[nH]c(=O)c(CN(C)S(=O)(=O)c3cccc4nonc34)cc2c1, the inhibition is reported as 0.09%.
Cn1ccc(=Nc2ccc(NC(=O)c3ccc(N=c4ccn(C)c5ccc([N+](=O)[O-])cc45)cc3)cc2)cc1 was tested, and the inhibition was 14.8% (active).
CC(=O)c1ccc(-c2ccc(Cn3c(C)nc4cc(N)c(C)nc43)cc2)cc1 showed an inhibition of -0.56%.
COc1cc(Br)cc(/C=N/c2ncn[nH]2)c1O was tested, and the inhibition was 7.88% (active).
Cc1snc(SCc2c(F)cccc2Cl)c1C#N was tested, and the inhibition was -3.78%.
Compound Cc1ccc(C(=O)NCC(=O)NCc2cc(=O)n(C)c(=O)n2C)cc1 has an inhibition of -0.88%.
Work on CC1CC(C)CN(C(=O)CSc2ccsc2[N+](=O)[O-])C1 (centres undefined) yielded an inhibition of -2.57%.
In the case of C=CCN1CCN(C(=O)CCCc2ccccc2)CC1, the inhibition is reported as -0.18%.
CCOc1ccc(-n2c(SCC(=O)OC)nc3sc4c(c3c2=O)CCN(C)C4)cc1 was tested, and the inhibition was 1.15%.
In the case of Oc1ccc2ccc3cccc[n+]3c2c1, the inhibition is reported as 34.3% (active).
Compound COc1ccc(/C=C(\C#N)c2c[nH]c3ccccc23)cc1 has an inhibition of -0.02%.
N#C/C(=C\c1cccnc1)C(=O)Nc1ccc(SC(F)F)cc1 gave an inhibition of -1.66%.
Work on COc1ccc(-n2c(=O)[nH]c3cc(C(=O)NCCc4ccc(OC)c(OC)c4)ccc3c2=O)c(OC)c1 yielded an inhibition of -0.95%.
In the case of Cc1cccc(OCC(=O)Nc2ccc(C(=O)O)cc2NC(=O)COc2cccc(C)c2)c1, the inhibition is reported as -0.18%.
Compound CN(C)c1ccnc2sc(C(=O)c3ccccc3)c(N)c12 has an inhibition of -4.61%.
Cc1ccc(Cn2cc(C(=O)NN)c(=O)c3ccc(F)cc32)cc1 showed an inhibition of -2.47%.
With Cc1ccccc1Nc1nnc(SCC(=O)c2cc3ccccc3o2)s1 the inhibition was 7.2% (active).
O=C(Nc1ccc2nccnc2c1)c1ccco1 was tested, and the inhibition was -1.29%.
For Cc1nn(-c2cc(Cl)ccc2N)c(=O)c2ccccc12, the inhibition was -2.53%.
CCCc1cc(=O)oc2c(C)c(OCC(=O)NCc3ccccn3)ccc12 gave an inhibition of -4.36%.
COc1ccccc1N1CCN(S(=O)(=O)CCNC(=O)c2ccc(OC(C)C)cc2)CC1 gave an inhibition of -1.73%.
For Cc1nccc(-c2ccc(-n3c(C)ccc3C)cc2)n1, the inhibition was -1.5%.
CC(C)OCCCNC(=O)C1CC(=O)N(C2CCCCCCC2)C1 (centres undefined) was tested, and the inhibition was -4.36%.
CN1C/C(=C/c2cccs2)C(=O)/C(=C\c2cccs2)C1 gave an inhibition of 0.42%.
Work on COc1ccc(CNC(=O)CN(c2ccc(OC)c(Cl)c2)S(=O)(=O)c2ccc(C)cc2)cc1 yielded an inhibition of -0.9%.
Cc1cc(C)c2cc(CN(Cc3cccs3)Cc3nnnn3CC3CCCO3)c(=O)[nH]c2c1 (centres undefined) showed an inhibition of -1.83%.
COC(=O)c1nc(NC(=O)c2ccc(C(C)(C)C)cc2)n[nH]1 was tested, and the inhibition was -2.13%.
For COc1ccccc1CC(=O)Nc1ccc(S(=O)(=O)N2CCCC2)cc1, the inhibition was -1.76%.
In the case of Cc1ccc(CSCC2Nc3ccc(C(=O)N4CCN(c5ccc(F)cc5)CC4)cc3NC2=O)cc1 (centres undefined), the inhibition is reported as -4.03%.
Work on O=C(c1cc(COc2cccc(C(F)(F)F)c2)on1)N1CCSCC1 yielded an inhibition of -1.37%.
Work on Cc1cccc(NC(=O)Cn2c(=O)n(Cc3ccccc3)c(=O)c3c(C)c(C)sc32)c1 yielded an inhibition of -3.05%.
In the case of C/C(=N\Nc1ccc(S(N)(=O)=O)cc1[N+](=O)[O-])c1cccs1, the inhibition is reported as 21.1% (active).
In the case of CCOC(=O)C1=C(c2ccccc2)NC(=O)NC1c1cc(OC)c(OC)cc1OC (centres undefined), the inhibition is reported as -2.08%.
With COCCOC(=O)C1=C(C)NC(=O)NC1c1ccc(Cl)cc1 (centres undefined) the inhibition was -2.42%.
Cc1ccc(CN2CCC(n3nccc3NC(=O)CCCc3ccccc3)CC2)o1 gave an inhibition of -1.11%.
In the case of CCCCCCC(=O)Nc1nc(C)c(-c2csc(Nc3cc(Cl)ccc3OC)n2)s1, the inhibition is reported as -2.05%.
COc1ccc(NC(=O)CN2C(=O)COc3ccc(S(=O)(=O)N4CCOCC4)cc32)cc1 gave an inhibition of -3.61%.
For Cc1ccc(Nc2nnc(SCC(=O)c3cc4ccccc4o3)s2)cc1C, the inhibition was -0.86%.
O=C(NCc1cccs1)c1ccc(CS(=O)Cc2ccccc2Cl)o1 (centres undefined) was tested, and the inhibition was -3%.
COCCOC(=O)c1sc(=S)n(CCOC)c1N showed an inhibition of -0.79%.
CCCCc1nc(NCCN)c(C#N)c2c1CSC(C)(C)C2 showed an inhibition of -1.69%.
In the case of Cc1ccc(CNC(=O)C2CCN(S(=O)(=O)c3ccc4nc5c(c(C(=O)O)c4c3)CC(C)CC5)CC2)cc1 (centres undefined), the inhibition is reported as 5.35% (active).
Compound Cc1ccc(S(=O)(=O)N2CCN=C2SCc2c(F)cccc2Cl)cc1 has an inhibition of 0.72%.
For CCCc1cc(=O)oc2c(C)c(OCC(=O)Nc3ccccn3)ccc12, the inhibition was 12.4% (active).
For CCOC(=O)c1cnc(SCC(=O)Nc2cccc(OC)c2)nc1N, the inhibition was -1.9%.
O=C(Nc1ccc(F)cc1)C(=O)c1cn(CC(=O)N2CCOCC2)c2ccccc12 showed an inhibition of -5.04%.
C/C(=N\Nc1ncc(Cl)cc1Cl)c1cccs1 showed an inhibition of -0.11%.
CCCCC(=O)Nc1nc(C)c(-c2csc(Nc3ccc(Cl)cc3)n2)s1 gave an inhibition of 0.37%.
For CC(=O)N1c2ccc(S(=O)(=O)N3CCC(C(=O)NCc4ccc(F)cc4)CC3)cc2CC1C (centres undefined), the inhibition was -3.57%.
Compound CCOc1cccc(/C=N/N2C(=O)CSC2=S)c1O has an inhibition of -2.38%.
CC(C)c1ccc(N(C(=O)c2ccco2)C(C(=O)NC2CCCC2)c2cccnc2)cc1 (centres undefined) showed an inhibition of -1.29%.
Compound O=C(NCc1cccc(Cl)c1)C1CCN(c2nnc(N3CCCC3=O)s2)CC1 has an inhibition of -2.2%.
With O=C(Nc1cccc(-c2nc3ccccc3[nH]2)c1)c1ccc(C(=O)Nc2cccc(-c3nc4ccccc4[nH]3)c2)cc1 the inhibition was 4.99% (active).
In the case of N#CC1=C(N)Oc2c(sc3ccccc23)C1c1ccco1 (centres undefined), the inhibition is reported as 5.37% (active).
CCOC(=O)Nc1ccc2c(c1)N(C(=O)CCCl)c1ccccc1[S@]2=O gave an inhibition of -1.86%.
CC(C)(C)OC(=O)NCCCCCC(=O)N/N=C/c1coc2ccccc2c1=O showed an inhibition of -0.81%.
In the case of COc1ccc(C(=O)NN2C(=O)C3C(c4ccccc4)C=CC(c4ccccc4)C3C2=O)cc1 (centres undefined), the inhibition is reported as 53.9% (active).
Cc1c(CN2CCC(n3nccc3NC(=O)CCc3ccccc3)CC2)cnn1C was tested, and the inhibition was 40.5% (active).
Work on COc1ccc2cc(S(=O)(=O)Nc3ccccn3)ccc2c1 yielded an inhibition of -3.85%.
Work on Cc1cccn2c(=O)c(/C=C3\SC(=S)N(CC(C)C)C3=O)c(NCCCOC(C)C)nc12 yielded an inhibition of -1.23%.
CC(=O)NC1=NC(=O)CS1 was tested, and the inhibition was 12.7% (active).
O=C1c2ccccc2C(=O)N1c1cccc2ccccc12 gave an inhibition of -2.06%.
CN1C(=O)c2cccc3c(N)ccc(c23)C1=O was tested, and the inhibition was 41.5% (active).
With COc1ccc(NC(=O)Cn2ncn3c(cc4ccccc43)c2=O)c(OC)c1OC the inhibition was -2.6%.
Work on O=C(Nc1ccnn1C1CCN(C/C=C/c2ccc(F)cc2)CC1)C1CCCC1 yielded an inhibition of 0.74%.
Work on COc1ccc(C(=O)O/N=C(\N)c2ccccn2)cc1[N+](=O)[O-] yielded an inhibition of -0.21%.
Work on COc1ccc(NC(=O)CCN2C(=O)/C(=C/c3ccc4c(c3)OCO4)SC2=S)cc1 yielded an inhibition of -3.16%.
O=C(Nc1ccccc1)c1ccco1 showed an inhibition of -3.16%.
Cc1cc(C)c2c3c(sc2n1)C(c1ccccc1)C(C#N)=C(N)O3 (centres undefined) gave an inhibition of -3.3%.
With Cc1cc2occ(CC(=O)NNC(=O)c3ccccc3F)c2cc1C the inhibition was 7.82% (active).
For COc1ccc(Cl)cc1S(=O)(=O)Nc1cccc(C(=O)O)c1, the inhibition was -2.2%.
Compound O=C(NCCc1ccc(Cl)cc1)C1CC(=O)N(C2CCCCC2)C1 (centres undefined) has an inhibition of -3.24%.
For COc1ccc(CCNC(=O)c2cnc(Cl)c(Cl)c2)cc1, the inhibition was -2.17%.
COC(=O)c1nc(NC(=O)c2ccc(Cl)cc2)n[nH]1 was tested, and the inhibition was 7.73% (active).
